Platelet DG rel: modulates dense granule release in human platelets | human platelet-rich plasma, SFLLRN dense granule ATP release, luminescence | AID 1663 | 300,000 compounds, 0.22% hits | inhibition, %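 (compounds screened at 7.5 µM in platelet-rich plasma)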;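 active means mean replicate score, as percent of positive control, at or above 50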
SENP1 inh: blocks the human SENP1 SUMO protease catalytic domain | inhibition, % at 10 µM | 360,000 compounds, 0.21% hits | Q9P0U3 | recombinant SENP1 catalytic domain, CyPet-SUMO1-YPet FRET cleavage;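 active means inhibition at least 30% at 10 µM, raw YFP signal under a set limit, fluorescence ratio 0.5 to 1.5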
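Material – human SENP1 catalytic domain · Input – SENP1 enzyme, 20 pM final · Compound dosing – single concentration of 10 µM compound, 0.5% DMSO final · Timing – enzyme reaction for 50 min at room temperature, dark · Measured by – FRET fluorescence in CFP and YFP emission channels · Control set – no-enzyme wells low, DMSO-plus-enzyme wells high control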
SENP8 block-1: blocks the human protease SENP8; Q96LD8; purified SENP8, Z-RLRGG-aminoluciferin cleavage, luminescence; AID 2540; inhibition, % at 10 µM; 330,000 compounds, 1.2% hits; in the data active means inhibition above about 50%
Target sequence (Q96LD8 whole entry, looked up): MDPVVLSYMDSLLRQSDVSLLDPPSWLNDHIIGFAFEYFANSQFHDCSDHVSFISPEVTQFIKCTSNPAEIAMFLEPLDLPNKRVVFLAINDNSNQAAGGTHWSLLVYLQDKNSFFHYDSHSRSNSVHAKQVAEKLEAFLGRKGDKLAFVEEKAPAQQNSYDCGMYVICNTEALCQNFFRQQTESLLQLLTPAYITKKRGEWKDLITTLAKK
SENP6 block: blocks the human protease SENP6 | Recombinant SENP6 catalytic domain, aminoluciferin luminescence | Q9GZR1 | AID 2599 | inhibition, % at 10 µM | 330,000 compounds, 1.8% hits;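 active means inhibition above about 50% at the single tested dose, limit read from the data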
Target sequence (Q9GZR1 628-1112 limits assumed): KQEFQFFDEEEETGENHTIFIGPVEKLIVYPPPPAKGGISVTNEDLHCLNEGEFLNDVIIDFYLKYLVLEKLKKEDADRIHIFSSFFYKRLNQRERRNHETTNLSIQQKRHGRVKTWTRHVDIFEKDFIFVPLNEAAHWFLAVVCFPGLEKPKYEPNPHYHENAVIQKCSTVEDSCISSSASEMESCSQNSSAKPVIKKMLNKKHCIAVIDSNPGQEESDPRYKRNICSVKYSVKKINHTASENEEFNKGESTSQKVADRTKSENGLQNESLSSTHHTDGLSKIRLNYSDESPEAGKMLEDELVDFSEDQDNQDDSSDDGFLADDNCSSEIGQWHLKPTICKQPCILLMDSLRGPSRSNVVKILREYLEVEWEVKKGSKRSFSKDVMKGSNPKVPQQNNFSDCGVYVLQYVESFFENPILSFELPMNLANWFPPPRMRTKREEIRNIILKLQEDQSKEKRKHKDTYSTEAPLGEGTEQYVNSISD
SENP8 block-2: SENP8 (human) protease inhibition; 360,000 compounds, 0.64% hits; Q96LD8; recombinant SENP8, Nedd8 substrate fluorescence; inhibition, % at 20 µM; in the data active means inhibition mostly above about 40%, no sharp cut-off; inactive means mostly below about 27%
SENP7 block: blocks the human protease SENP7; recombinant SENP7, Z-RLRGG-aminoluciferin luminescence, 40 min; inhibition, % at 5 µM; 330,000 compounds, 1.5% hits;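 active means inhibition above about 50% at the single test dose, limit read from the data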
SENP8 conf: confirmation of human SENP8 protease inhibitors. inhibition, % at 12.5 µM. 6,200 compounds, 40% hits. AID 488912. shares compounds with SENP7 block. Recombinant SENP8, Z-RLRGG-aminoluciferin luminescence, 60 min;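 active means mean inhibition across replicates above about 50%, limit read from the data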
SENP6 conf: human SENP6 inhibition, confirmed. shares compounds with SENP7 block. recombinant SENP6, Z-RLRGG-aminoluciferin luminescence. inhibition, % at 12.5 µM. 6,200 compounds, 58% hits. AID 488915
SENP7 confirm: human SENP7 inhibition, confirmed; recombinant SENP7, Z-RLRGG-aminoluciferin luminescence, 40 min; 6,200 compounds, 69% hits; shares compounds with SENP7 block; inhibition, % at 12.5 µM
Casp3 select: caspase-3 inhibition (SENP selectivity assay). purified caspase-3, Z-DEVD-aminoluciferin luminescence, 60 min. 6,200 compounds, 60% hits. shares compounds with SENP7 block. inhibition, % at 12.5 µM;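 active means mean inhibition above about 50%, limit read from the data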
SENP luc ctr: counter-screen for SENP inhibitors: luminescence interference | shares compounds with SENP7 block | Pre-incubated SENP8/Z-RLRGG-aminoluciferin, luciferase luminescence interference | inhibition, % at 12.5 µM | 6,200 compounds, 39% hits | AID 488919;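 active means mean inhibition above about 50% when retested at one dose, limit read from the data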
Of the large screens only hits and unclear results are named; the others gave an inactive call (follow-up assays come after a bar, where shown). Hits are enriched below; roughly 2.6% of the tested compounds scored in any of these assays.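 How the source made its calls, unless noted: active means mean inhibition above about 50% in the one-dose retest (limit read from the data); inactive means the rest.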

Oc1ccc(-c2nc3ccccc3s2)cc1	Platelet DG rel inconclusive, SENP8 block-1 96, SENP6 block 98, SENP7 block 99 | SENP8 conf 99 | SENP6 conf 99 | SENP7 confirm 102 | Casp3 select 95 | SENP luc ctr 95
CS(=O)(=O)c1ccc2nc(NC(=O)c3ccccc3)sc2c1	SENP8 block-1 78.4, SENP6 block 88.4, SENP7 block 88.0 | SENP8 conf inactive | SENP6 conf 80.5 | SENP7 confirm 94.2 | Casp3 select 87.8 | SENP luc ctr inactive
Cc1ccc2nc(-c3cccnc3SCC(=O)N3c4ccccc4CC3C)[nH]c2c1 (stereo not given)	SENP6 block 55 | SENP8 conf inactive | SENP6 conf inactive | SENP7 confirm 70 | Casp3 select inactive | SENP luc ctr inactive
CN(CCCC(=O)O)c1ccc(N=Nc2ccc([N+](=O)[O-])cc2)cc1	SENP8 block-1 81, SENP6 block 90, SENP7 block 54 | SENP8 conf 84 | SENP6 conf 84 | SENP7 confirm inactive | Casp3 select 76 | SENP luc ctr inactive
CCn1cc(/C=C/C(=O)Nc2ccc(C)cc2Br)cn1	none
COc1cccc(CN2CCC2(C)C(=O)Nc2cccc(NS(C)(=O)=O)c2)c1OC (stereo not given)	none (no result: Platelet DG rel, SENP8 block-1, SENP6 block, SENP7 block)
CCC(c1nnc(SCC(=O)Nc2cc(S(C)(=O)=O)ccc2Cl)n1Cc1ccccc1)N(C)C (stereo not given)	none
CCOC(=O)CN1C(=O)S/C(=C\c2ccc(-c3ccc(C(=O)O)c(Cl)c3)o2)C1=O	none
CC1CCc2nc(NC(=O)CN3CCN(Cc4ccc5c(c4)OCO5)CC3)sc2C1 (stereo not given)	none
Cc1ccc(N2NC(=O)/C(=C/c3ccc(-c4ccc(Cl)c(C(=O)O)c4)o3)C2=O)cc1	none
O=Cc1c(-c2ccccc2)cc2oc3ccccc3cc1-2	SENP8 block-1 78, SENP6 block 67, SENP7 block 65 | SENP8 conf inactive | SENP6 conf inactive | SENP7 confirm inactive | Casp3 select inactive | SENP luc ctr inactive
O=[N+]([O-])c1ccccc1N/N=C/c1cccc(O)c1O	SENP8 block-1 88, SENP6 block 92, SENP8 block-2 55, SENP7 block 98 | SENP8 conf inactive | SENP6 conf inactive | SENP7 confirm inactive | Casp3 select inactive | SENP luc ctr inactive
Nc1nc2ccccc2n1C(=O)c1ccc(F)cc1	SENP8 block-1 78, SENP6 block 93, SENP7 block 94 | SENP8 conf 60 | SENP6 conf 83 | SENP7 confirm 97 | Casp3 select 92 | SENP luc ctr inactive
O=C(O)CSC(C(=O)Nc1ccc(Br)cc1)c1ccccc1 (stereo not given)	none
c1ccc(-c2cnc(-c3ccccn3)nn2)cc1	SENP6 block 61, SENP7 block 60 | SENP8 conf inactive | SENP6 conf inactive | SENP7 confirm 82 | Casp3 select 77 | SENP luc ctr 54
O=C(/C=C/c1ccc(Cl)c(Cl)c1)N1CCc2ccccc21	SENP7 block 66 | SENP8 conf inactive | SENP6 conf inactive | SENP7 confirm inactive | Casp3 select inactive | SENP luc ctr inactive
CCNc1nc(Oc2ccc(=O)n(C)n2)nc(N2CCOCC2)n1	none
O=C(O)c1cc(Cl)ccc1OS(=O)(=O)c1ccc(Cl)s1	none (no result: Platelet DG rel)
Cc1cc(-c2csc(Nc3ccccn3)n2)ccc1F	SENP8 block-1 58.9, SENP6 block 75.5, SENP7 block 67.3 | SENP8 conf inactive | SENP6 conf 75.6 | SENP7 confirm 91.9 | Casp3 select inactive | SENP luc ctr inactive
CCOC(=O)CCCCCC(=O)Nc1ccc2c(c1)C(=O)N([C@@H](C)CO)C[C@H](C)[C@H](CN(C)C(=O)c1ccccc1)OCCCC[C@H](C)O2	none (no result: Platelet DG rel, SENP8 block-1, SENP6 block, SENP7 block)
CCCCC(=O)N1CCN(c2nc3ccc(F)cc3s2)CC1	SENP8 block-1 73, SENP6 block 84, SENP7 block 82 | SENP8 conf 78 | SENP6 conf 75 | SENP7 confirm 95 | Casp3 select 89 | SENP luc ctr inactive
NNc1nc(C(F)(F)F)nc2ccccc12	none
COc1ccc(C(=O)N[C@H](C(=O)Nc2nc3ccccc3[nH]2)C(C)C)cc1	none
COc1ccc(C(c2nnnn2-c2ccc3c(c2)OCCO3)N2CCN(C/C=C/c3ccccc3)CC2)cc1 (stereo not given)	none (no result: Platelet DG rel, SENP8 block-1, SENP6 block, SENP7 block)
CN(C)c1cc(N/N=C/c2ccccc2C(F)(F)F)nc(N(C)C)n1	SENP6 block 55.2 | SENP8 conf inactive | SENP6 conf inactive | SENP7 confirm inactive | Casp3 select inactive | SENP luc ctr inactive
Cc1ccc(C(=O)Nc2scc(-c3ccccc3)c2C(=O)O)cc1	SENP8 block-1 92.5, SENP6 block 94.4, SENP7 block 70.0 | SENP8 conf inactive | SENP6 conf 96.9 | SENP7 confirm 101.9 | Casp3 select 95.0 | SENP luc ctr 95.1
Cn1c(-c2ccccc2)cc(=O)c2ccccc21	none
CCOC(=O)C1CCN(Cc2cccc(OCc3ccccc3)c2)CC1	none
Cc1cc(C(=O)Nc2nc3c(s2)CCCC3)no1	SENP6 block 63, SENP7 block 56 | SENP8 conf inactive | SENP6 conf inactive | SENP7 confirm 80 | Casp3 select 75 | SENP luc ctr 54
O=C(O)C1CCN(Cc2ccccn2)CC1	SENP6 block 83 | SENP8 conf inactive | SENP6 conf inactive | SENP7 confirm inactive | Casp3 select inactive | SENP luc ctr inactive
COC(=O)c1ccc(CSc2nc3ccccc3o2)cc1	SENP8 block-1 87, SENP6 block 85, SENP7 block 91 | SENP8 conf inactive | SENP6 conf 91 | SENP7 confirm 100 | Casp3 select 80 | SENP luc ctr 65
COc1cccc(/C=N/Nc2c(Cl)cncc2Cl)c1O	SENP8 block-1 66, SENP6 block 76, SENP7 block 62 | SENP8 conf 74 | SENP6 conf 71 | SENP7 confirm 90 | Casp3 select 65 | SENP luc ctr 72
O=C(COC(=O)c1cccnc1Cl)c1ccc(Cl)s1	SENP6 block 55.9, SENP7 block 76.3 (no result: Platelet DG rel) | SENP8 conf 67.0 | SENP6 conf 62.9 | SENP7 confirm 87.5 | Casp3 select 79.9 | SENP luc ctr 76.0
CCC(C)NC(=O)C1CCN(C(=O)N(C)C)CC1 (stereo not given)	SENP7 block 102 | SENP8 conf inactive | SENP6 conf inactive | SENP7 confirm inactive | Casp3 select inactive | SENP luc ctr inactive
Nc1ccccc1Nc1c(F)c(F)nc(F)c1Cl	none
Cc1ccc(C(=O)Nc2nc3ccc(S(C)(=O)=O)cc3s2)cc1C	none

Screens deposited in PubChem by several laboratories.
